# Bioassay records from PubChem.
# Many of the other results were omitted from the sample, so hits are more common in it than they were.
# HCT116 PTEN-null: PTEN-deleted cell growth suppression; AID 827; 1.2% of 140,000 active; HCT116 PTEN-null viability, CellTiter-Glo, 60 h; hits give low values; viability, % at 10 µM;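 active = viability at or below a set limit, 4 SD under the median of all tested compounds, cut at about 3.7% in these data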;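 note: PTEN knockout HCT116 line with beta catenin targeted HCT116 as companion control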
# H69AR growth 86K: blocks growth of human H69AR lung tumor cells | H69AR lung tumor viability, ATP luminescence, 72 h; hits give low values | 6% of 85,000 active | viability, % at 10 µM;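 active = viability at or below 40%; inactive = viability above 40%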;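 note: multidrug resistant small cell line overexpressing MRP-1 efflux transporter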
# HUVEC inhibit: blocks proliferation of human endothelial cells; 1.1% of 86,000 active; HUVEC proliferation, CellTiter-Glo luminescence, 72 h; hits give low values; AID 648; viability, % at 10 µM (by protocol);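 active = viability at or below 30%; inactive = viability above 30%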
# Fibroblast inh: blocks proliferation of human lung fibroblasts; LL 47 human lung fibroblast viability, ATP luminescence; hits give low values; viability, % at 10 µM; 1.1% of 85,000 active;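 active = viability at or below 50% in the single dose screen; inactive = viability above 50%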;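 note: compound exposure lasted 72 h before the ATP readout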
#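 Times – overnight cell rest, 72 h compound treatment at 37 °C · Test system – human lung fibroblast line LL 47, low passage · Amount – 1,150 cells in each well · Controls – cell-only wells, no compound · Doses – 0.1% DMSO in all compound wells · Measured by – CellTiter-Glo luminescence · Buffer or medium – IMEM plus 15% FBS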
# bCat KO growth: beta-catenin-lacking colon tumor cell growth suppression. HCT116 beta-catenin knockout viability, CellTiter-Glo, 60 h; hits give low values. viability, % at 10 µM. 1.5% of 140,000 active. AID 818;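 active = viability at or under a set limit, the compound median less 4 SD, cut at about 6% in these data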
# Hits are given with their value; - = inactive; . = no result given.
SMILES,HCT116 PTEN-null,H69AR growth 86K,HUVEC inhibit,Fibroblast inh,bCat KO growth
c1ccc(CN2CCC(Nc3nc(-c4ccccc4)nc4ccccc34)CC2)cc1,1.6,2.1,4.0,5.4,1.6
Cc1nc(N)sc1-c1csc(Nc2ccccn2)n1,-,-,-,-,-
CC(=O)C1=C(C)NC(SCC(N)=O)=C(C#N)C1C (stereo not given),-,-,-,-,-
Cc1ccccc1Cc1c(C)nc2c(C(=O)NCc3ccc4c(c3)OCO4)cnn2c1C,-,29,-,-,-
CCOC(=O)c1c(NC(C)=O)sc2c(OC)c(Br)ccc12,-,38,-,-,-
CN(C)S(=O)(=O)c1cccc(-c2nnc(SCc3ccc4c(c3)OCCO4)o2)c1,-,-,-,-,-
CCCc1cc(=O)[nH]c(-n2[nH]c3c(c2=O)CCCC3)n1,-,.,.,.,4.7
Cc1sc2ncn(CC(=O)OC(C)C(=O)NC(C)(C)C)c(=O)c2c1C (stereo not given),-,.,.,.,-
Cc1ccc2c(c1)c1c(n2CC(O)Cn2c(C)nc3ccccc32)C(=O)CCC1 (stereo not given),-,-,-,-,-
O=C(c1ccc(Cn2cc(Br)cn2)cc1)N1CCN(c2ccccc2)CC1,-,8.8,-,-,-
Cc1cccc(NC(=S)N/N=C/c2ccc([N+](=O)[O-])s2)c1,0.8,.,.,.,1.0
[O-][n+]1onc2c1CCc1nnc(-c3ccccc3)cc1-2,-,35,-,-,-
O=C(NC1CCCCC1)C(c1ccccc1)N(Cc1ccc2c(c1)OCO2)C(=O)c1cnsn1 (stereo not given),-,38,-,-,-
CC(Nc1cc(=O)n(C)c(=O)n1C)c1ccccc1 (stereo not given),-,.,.,.,-
O=C(CCS(=O)(=O)c1ccccc1)Nc1ccccc1-c1nc2ccccc2s1,-,.,.,.,-
COc1ccc(Nc2nc(-c3sc(N)nc3C)cs2)cc1,-,29.3,-,-,-
CCOc1ccccc1-n1c(SCC(=O)NC2CCCC2)nnc1-c1ccoc1C,-,-,-,-,-
O=C(CSc1nnc(-c2cccc(S(=O)(=O)N3CCCCC3)c2)o1)NCCC1=CCCCC1,-,-,-,-,-
COc1ccccc1N1CCN(C(=O)COc2ccc(Cl)cc2Br)CC1,-,16.6,-,-,-
CCOc1ccc(-n2c(SCC(=O)Nc3cc(C)on3)nc3c([nH]c4ccccc43)c2=O)cc1,-,-,-,-,-
Cc1ccc(-n2nnnc2-c2cnc3cc4c(cc3c2C)OCO4)cc1,-,.,.,.,-
CCOc1ncccc1C(=O)OCc1c(Cl)cccc1Cl,-,.,.,.,-
Cc1nn(-c2ccccc2)c2c1C(c1ccc(O)c(O)c1)N1C(=N2)C(Nc2ccccc2)=Nc2ccccc21 (stereo not given),1.2,21,13,39,1.1
O=C(Nc1ccc(CN2CCOCC2)cc1)c1ccc(-c2cccc(Cl)c2)o1,-,31,-,-,1.9
N=c1c(-c2nc3ccccc3[nH]2)cc(C(=O)c2cccs2)nn1-c1ccc(Cl)cc1,.,7.4,24,-,.
SMILES,HCT116 PTEN-null,H69AR growth 86K,HUVEC inhibit,Fibroblast inh,bCat KO growth
CC(C)C(C)(C#N)NC(=O)CSc1nnc(C(F)(F)F)n1C (stereo not given),-,-,-,-,-
O=C(CSc1nnc2scc(-c3ccccc3)n12)Nc1nsc(-c2ccccc2)n1,-,38.4,-,-,-
O=C(O)c1ccccc1SC1CC(=O)N(c2ccccc2)C1=O (stereo not given),-,.,.,.,-
Cc1ccc(NS(=O)(=O)c2ccc(Cl)c(C(=O)Nc3ccccc3-c3nc4ccccc4[nH]3)c2)cc1C,-,.,.,.,-
CCCN(CCC)C(=O)CSc1nc2ccccc2c(=O)n1C1CCCC1,-,31,-,-,-
CCCc1cc(=O)[nH]c(SCC)n1,-,.,-,-,-
Cc1cc(NC(=O)CSc2nc(C3CCCCC3)nc3ccccc23)no1,-,20,-,-,-
O=C(c1ccco1)N1CCN(C(c2ccccc2Cl)c2nnnn2Cc2cccs2)CC1 (stereo not given),-,32.7,-,-,-
CCOC(=O)Nc1ccc2c(c1)N(C(=O)N(CC)CC)c1ccccc1CC2,-,-,-,-,-
Cc1ccc(OC2=NS(=O)(=O)c3ccccc32)cc1,-,31,-,-,-
Cc1ccc(O)c(-c2cc(C(=O)Nc3ccc(S(=O)(=O)N4CC(C)OC(C)C4)cc3)[nH]n2)c1 (stereo not given),-,17,-,-,-
O=C(CN1C(=O)c2ccccc2C1=O)c1ccccc1,-,-,-,-,-
COc1ccc(-c2cc(-c3cc(F)ccc3O)[nH]n2)cc1OC,-,-,-,-,-
Cc1ccc(C(C(=O)NC2CCCC2)N(Cc2ccc3c(c2)OCO3)C(=O)Cc2cccs2)cc1 (stereo not given),-,-,-,-,-
